Measured values taken from the EternaBench riboswitch data.

Tested on: MS2 coat protein
Experiment: apparent Kd, MS2 coat protein; higher = weaker binding; RNA-MaP array; FMN 200 µM where present
Method in brief: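 Designs on Illumina sequencing-chip clusters, transcribed by stalled E. coli RNA polymerase, were exposed to SNAP-549-labelled MS2 coat protein in doubling steps from 0.7 or 1.5 nM up to 3 µM, without and then with constant ligand. The buffer held 100 mM Tris-HCl pH 7.5, 80 mM KCl, 4 mM MgCl2, BSA, DTT, yeast tRNA and Tween-20. Apparent Kd values are medians of filtered per-cluster binding-curve fits to green signal normalised to red-channel RNA signal and control-cluster median Fmax.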

[1] = designed as: OFF switch for flavin mononucleotide, no ligand
[2] = ligand present: flavin mononucleotide, designed as: OFF switch for flavin mononucleotide
[3] = designed as: ON switch for flavin mononucleotide, no ligand
[4] = ligand present: flavin mononucleotide, designed as: ON switch for flavin mononucleotide

Sequence	apparent Kd [1]	apparent Kd [2]	apparent Kd [3]	apparent Kd [4]
GCAUGACAAAGUCAUGCAUUACGAACAUGAGGAUCACCCAUGUAGGAUAUGCUACUCAAAGAGUAGCAGAAGGACAUGUGUCUU	32.7 nM	158 nM		
GAAGCUAUCGGAGGAUAUUCAUAGCCGAAAGGCACAUGAGGAUCACCCAUGUGCGGAAACGCUUGGGAGAAGGCCGAUAGCUUC			25.4 nM	14.7 nM
CGGUAAACCACAGGAUAUGGCUAGCAUAGCUAGCCAGAAGGGUGGUCGAAACCAUGUAAAUACAUGAGGAUCACCCAUGUAUCC			501 nM	52.6 nM
GCAUGCAAGUAGAAGGGCAGAUAUUUUGAUACUGCAGGAUAUGCAGAAUCAUAUCCACAUGAUAACAUGAGGAUCACCCAUGUA	33.7 nM	26.1 nM		
CCACUCUAUGCAGGAUAUCGAGCCUGGGCCUUAUUUUUUGUAAACAUGAGGAUCACCCAUGUCUUCGAGAAGGGCAUAACAACG	178 nM	241 nM		
GGUACUCAAAGAGUACCAAUACGAACAUGAGGAUCACCCAUGUAGGAUAUGCUACUCAAAGAGUAGCAGAAGGACAUGUGCCUC	418 nM	38.5 nM		
GAUAGGACAGAGAAGGACAUAGCUAGAGAUACUAGCAUACGAACCUUUACAUGAGGAUCACCCAUGUAGGAUAUCUGUCCUAUC	5.43 nM	6.78 nM		
UAUUAUCACGAAGGAUAUGCUGACAUGAGGAUCACCCAUGUAUGUAUAUUGAUCCAGCGUAUUUAGCAGAAGGUCGUGAGUAAA	45.9 nM	43 nM		
GAUUGAAAAGGAUAUACAUGAGGAUCACCCAUGUGCUUCAGCUAGGAGACUAGCAUUGGUAGAAGGUUUUAAUC	22.2 nM	43.9 nM		
AUAUAAUAUCAGGAUAUGACUAGCUUCGGCUAGUCAGAAGGGAUGACAUGAGGAUCACCCAUGUGAUCAUAUAU	35.7 nM	153 nM		
UAUAACUUACAGAAGGGUAUUGUGGUGCAUUAUUAGUAGGAAAUACUAUACAGGAUAUGUAAUACAUGAGGAUCACCCAUGUUC			22.3 nM	14.9 nM
AACAGGGAUUCAGGAUAUAUUAGCCGAGGCCGCGUAGAAGGGAAAUCCUGACAUGAGGAUCACCCAUGUCGACCCGCCUUCCAC			23.1 nM	22.9 nM
UUUCUUGGGCAAGGAUAUCCUGUGCGGUUCUGGCUCGUGUCUGUCACAUGAGGAUCACCCAUGUGGGAGAAGGUGCCUGCGGUC	6.13 nM	6.1 nM		
AGGUGUCCUGAGAAAUUUCUCGACAUGAGGAUCACCCAUGUAGAGGAUAUCGACGCUGUGCGGUUCGAGAAGGCUACACGAAUU	12.7 nM	94.3 nM		
UUCAUGUUGCGAGGAUAUCGUGUUAACAUGAGGAUCACCCAUGUAUAGGUUUAUUAAUUAGUUUUCGAGAAGGCGCUUUUAGUA			215 nM	158 nM
AUGCUUCACACAGGAUAUACAUGAGGAUCACCCAUGUGUCCACAGUAGCUGACACGAGCUACGCGGUAGAAGGGUGUGAAGCAU	18.5 nM	61.2 nM		
GCAUUUGAGCAGGAUAUAGCCUGAACAUAAUGGUUAGAAGGGCUCACAUGAGGAUCACCCAUGUGGUGUCCUAA	12.8 nM	36 nM		
UUUAGUUUAGGAUAUGUAGACAUUAACAUGAGGAUCACCCAUGUAGAUCCUGAAUUGACUACAGAAGGAAGCAUUU	248 nM	446 nM		
AAAAGCUAAGGAUAUACAUGAGGAUCACCCAUGUACACCGGUACGGGUGCGAACUCCUGUAGAAGGUGGGAUAA	148 nM	159 nM		
AAUAUGAGCUGGUUUAAAUCCUAAACAUGAGGAUCACCCAUGUAGGAUAUCAGCACGAUAAGUGCUGAGAAGGACAUCCAGCUC	15.1 nM	15.2 nM		
CUUUUGGGAGGAUAUACAUGAGGAUCACCCAUGUGGUCGUGACCAAGUAAGCGCACUCGUAGAAGGCCCACGAC	66.7 nM	98 nM		
